The text below walks through data of ChEMBL document CHEMBL1909618, “Non-steroidal dissociated glucocorticoid agonists: indoles as A-ring mimetics and function-regulating pharmacophores” (Bioorg Med Chem Lett, 2011).

Calls of active or inactive are those of the source. The calls are words filed in the database; no cut-off is given here.

The term IC50 denotes the midpoint of a concentration-inhibition curve. As usually defined, the inhibition in vivo is how much of the control response was suppressed. As a reminder, the clearance is the volume of plasma or blood freed of the substance per unit of time. Low values mean a low capacity for elimination, high ones a high capacity for elimination. The term Cmax denotes the highest concentration seen after dosing. Usually bioavailability stands for dose-corrected exposure relative to a reference, in per cent. A word on the ED50: it is the dose that gives a 50% effect, or the effect in half of the subjects.

The target of data set [1] is T1, Mineralocorticoid receptor (Homo sapiens, UniProt P08235).
T1 sequence (P08235 whole entry): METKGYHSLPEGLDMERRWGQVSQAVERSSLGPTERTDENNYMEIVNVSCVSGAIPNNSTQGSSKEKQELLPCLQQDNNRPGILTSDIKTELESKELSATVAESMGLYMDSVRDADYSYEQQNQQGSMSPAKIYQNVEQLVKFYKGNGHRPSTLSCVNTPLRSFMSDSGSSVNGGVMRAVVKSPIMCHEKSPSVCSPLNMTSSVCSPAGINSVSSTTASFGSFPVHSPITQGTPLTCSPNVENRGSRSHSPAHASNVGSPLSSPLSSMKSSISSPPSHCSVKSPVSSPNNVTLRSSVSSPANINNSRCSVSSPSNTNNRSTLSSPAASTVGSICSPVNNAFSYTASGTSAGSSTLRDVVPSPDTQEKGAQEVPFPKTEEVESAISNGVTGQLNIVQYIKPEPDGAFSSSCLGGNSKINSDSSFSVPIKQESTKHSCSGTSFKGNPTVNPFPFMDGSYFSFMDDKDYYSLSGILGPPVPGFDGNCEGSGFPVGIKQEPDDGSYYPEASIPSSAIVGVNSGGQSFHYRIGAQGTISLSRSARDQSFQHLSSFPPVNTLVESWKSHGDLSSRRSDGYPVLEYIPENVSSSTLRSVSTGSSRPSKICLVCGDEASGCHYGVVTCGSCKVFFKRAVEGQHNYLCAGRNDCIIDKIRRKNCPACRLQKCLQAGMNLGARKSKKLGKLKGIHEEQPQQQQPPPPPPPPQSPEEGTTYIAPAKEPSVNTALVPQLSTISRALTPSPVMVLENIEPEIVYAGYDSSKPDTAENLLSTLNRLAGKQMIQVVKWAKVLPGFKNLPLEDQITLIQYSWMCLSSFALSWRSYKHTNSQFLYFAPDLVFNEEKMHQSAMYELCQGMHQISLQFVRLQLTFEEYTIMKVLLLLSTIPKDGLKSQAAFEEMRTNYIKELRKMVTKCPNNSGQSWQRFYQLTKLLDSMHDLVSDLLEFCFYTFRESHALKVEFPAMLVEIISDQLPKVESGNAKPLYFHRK
Put plainly: Displacement of tetramethylrhodamine-labeled Dexamethasone from human recombinant mineralocorticoid receptor expressed in baculovirus infected insect cells by fluorescence polarization assay. The method, boiled down:
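Fluorescence polarization competition assays with recombinant human receptors in lysates of baculovirus-infected insect cells. Reactions contained 1% DMSO and ran 1 h at room temperature.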

Data set [2] has as its target T2, Androgen receptor (Homo sapiens) (UniProt P10275).
T2 sequence (whole entry): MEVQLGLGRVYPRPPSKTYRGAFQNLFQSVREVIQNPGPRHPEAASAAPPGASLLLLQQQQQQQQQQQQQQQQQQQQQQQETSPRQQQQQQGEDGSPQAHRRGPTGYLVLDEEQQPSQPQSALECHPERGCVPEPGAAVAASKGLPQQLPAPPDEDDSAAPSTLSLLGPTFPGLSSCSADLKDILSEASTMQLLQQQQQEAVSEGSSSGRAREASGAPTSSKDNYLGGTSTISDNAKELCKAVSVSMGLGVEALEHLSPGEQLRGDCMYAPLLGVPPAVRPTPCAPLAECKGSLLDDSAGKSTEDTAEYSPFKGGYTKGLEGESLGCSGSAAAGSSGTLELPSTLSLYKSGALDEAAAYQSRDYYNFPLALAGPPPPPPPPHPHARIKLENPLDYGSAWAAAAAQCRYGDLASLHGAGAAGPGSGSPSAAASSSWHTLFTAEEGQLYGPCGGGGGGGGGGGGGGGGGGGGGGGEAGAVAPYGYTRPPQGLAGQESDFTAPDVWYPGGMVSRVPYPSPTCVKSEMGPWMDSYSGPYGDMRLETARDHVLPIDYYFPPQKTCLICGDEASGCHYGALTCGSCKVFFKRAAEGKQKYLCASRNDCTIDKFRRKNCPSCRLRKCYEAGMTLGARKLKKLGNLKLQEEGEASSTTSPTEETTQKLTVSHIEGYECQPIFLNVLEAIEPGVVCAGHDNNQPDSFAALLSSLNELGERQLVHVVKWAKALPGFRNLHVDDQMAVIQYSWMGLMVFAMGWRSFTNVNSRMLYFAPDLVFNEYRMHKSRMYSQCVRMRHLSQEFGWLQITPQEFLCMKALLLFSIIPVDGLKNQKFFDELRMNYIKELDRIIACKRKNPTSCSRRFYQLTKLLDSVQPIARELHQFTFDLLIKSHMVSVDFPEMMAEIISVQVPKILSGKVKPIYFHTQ
Put plainly: Displacement of [3H]-testosterone from human recombinant androgen receptor expressed in baculovirus infected insect cells at 1200 nM. In short, it runs like this: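 Competition of test compound at a single concentration against 10 nM ³H-testosterone for binding to recombinant human AR in lysates of baculovirus-infected cells. Dihydrotestosterone at 2 µM served as the positive control. Results are expressed as % of control.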
Background: Loss of bound radioactivity is the signal in a displacement assay; it reports binding, not function.

For data set [3], the system named is Mus musculus. Put plainly: Toxicity in B10.R3 mouse collagen-induced arthritis model assessed as change in serum free fatty acids level at 30 mg/kg, po qd for 5 weeks relative to control. The format is organism-based. Details: dose 30 mg/kg, route oral. Particulars: in vivo, 840 h. The method, boiled down: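 Arthritic B10.RIII CIA mice were dosed orally once daily for 5 weeks. At day 35 they were anesthetized with ketamine (50 mg/kg) and xylazine (15 mg/kg). Body fat was assessed by whole-body density scan. Serum triglycerides were measured by enzymatic kit (Wako L-Type TG-H) and free fatty acids by NEFA-C. Results are expressed as % change versus vehicle and compared by t-test.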

Data set [4] has as its system Mus musculus. Put plainly: Antiarthritic activity in B10.R3 mouse collagen-induced arthritis model assessed as AUC of disease progression inhibition at 10 mg/kg, po qd for 5 weeks. The format is functional. Particulars: B10.R3, 840 h. The method, boiled down:
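B10.RIII mice immunized with porcine type II collagen plus complete Freund's adjuvant were enrolled at the first signs of arthritis. They were dosed orally once daily for 5 weeks; vehicle was 30% Cremophor RH. All four paws were scored 1–4 (maximum 16 per animal). Disease-score AUCs from 10 mice per group were compared with vehicle by Mann–Whitney test.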

The nature of data set [5]: Clearance in B10.R3 mouse at 1 mg/kg, iv. The format is ADME, organism-based. Details: dose 1 mg/kg, route intravenous. Particulars: in vivo. In short, it runs like this: (§1)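 Mouse PK: IV dose 1 mg/kg in PEG400/water (70:30); oral dose 30 mg/kg given as a suspension in 30% Cremophor. Values are the mean of 3 mice.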
Data set [6] is described as follows: Cmax in B10.R3 mouse at 30 mg/kg, po. The class given is ADME, organism-based. More on the design: dose 30 mg/kg, route oral. Particulars: in vivo. In short, it runs like this: as §1
The species named for a further data set is Homo sapiens. In words: Selectivity ratio of IC50 for human recombinant glucocorticoid receptor to IC50 for human recombinant progesterone receptor.
A short description of data set [7]: Volume of distribution at steady state in B10.R3 mouse at 1 mg/kg, iv. The format is ADME, organism-based. Particulars: in vivo, read-out: Vdss. Details: dose 1 mg/kg, route intravenous. The method, boiled down: as §1
Data set [8] is described as follows: Oral bioavailability in Sprague-Dawley rat at 30 mg/kg. Particulars: in vivo. The format is ADME, organism-based. In short, it runs like this:
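Rat PK: IV dose 2 mg/kg in PEG400/water (70:30); oral dose 30 mg/kg in PEG400/H2O/Tween (80/18/2). Values are the mean of 3 rats.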

For data set [9], the system named is Mus musculus. Put plainly: Antiinflammatory activity in po dosed mouse plasma assessed as inhibition of LPS-induced TNFalpha production administered 1 hr before LPS challenge measured after 1 hr. The format is functional. The method, boiled down:
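Mice received compound orally in Cremophor RH 1 h before LPS challenge. Plasma TNF-α was measured 1 h after challenge. n = 8 per group; doses were 3 and 10 mg/kg.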

In the case of `COc1ccc(F)cc1C(C)(C)C[C@@](O)(Cc1cc2ccccc2[nH]1)C(F)(F)F`, the IC50 in [1] was 190 nM. For the same molecule, the result in data set [2] was inactive.
Turning to `CC(C)(C[C@@](O)(Cc1cc2ccc(C#N)cc2[nH]1)C(F)(F)F)c1cc(S(C)(=O)=O)cc2c1OCC2`, the Activity in the data set on Mus musculus [3] stood at 8%. The inhibition in vivo at 10 mg/kg in the data set on Mus musculus [4] was determined as 62%. Besides, in data set [5], the clearance came out at 4 mL/min/kg. The highest concentration (Cmax) in data set [6] stood at 6190 ng/mL. The Ratio IC50 in the data set listed under Homo sapiens was found to be 100. In addition, the Vd in [7] stood at 0.9 L/kg. In addition, in data set [8], the bioavailability was determined as 51%. Also, the IC50 in data set [1] worked out at 230 nM. Besides, in the data set on Mus musculus [9], the ED50 is below 3 mg/kg.
